Assay results taken from ChEMBL document CHEMBL1122459, “4-(Diphenylmethyl)-1-[(imino)methyl]piperidines as gastric antisecretory agents” (J Med Chem, 1983).

How the values were obtained:
[1] = Ratio between gastric emptying(GE) and acute gastric fistula(AGF); type: functional, Stomach
Rattus norvegicus [2] = species: Rattus norvegicus; test: Relative potency against atropine; type: functional
Rattus norvegicus [3] = test: Antisecretory activity against acute gastric fistula(AGF) in rat when administered perorally; type: functional; settings: Stomach, po
Procedure, shortened: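 Female Sprague-Dawley rats, 120-160 g, fasted ≥18 h; drug or vehicle (0.5% methocel) po 1 h before surgery. Under ether, fundic fistula tube inserted; first 30-min sample discarded, then two 1-h collections. Volume measured, aliquot titrated to pH 7 with 0.01 N NaOH for total acid output. ED50 = dose for 50% inhibition vs controls, least-squares regression; ≥5 rats/group, ≥3 doses.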

[4] = molecular target: Muscarinic acetylcholine receptor; test: Displacement of [3H]- quinuclidinyl benzilate from rat brain Muscarinic acetylcholine receptor
Rattus norvegicus [5] = test: Anticholinergic activity against carbachol induced gastric emptying(GE) in rat when administered perorally; type: functional; settings: Stomach, po
Procedure, shortened: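 Ten 1-mm polystyrene beads placed in stomach by tube 30 min later; carbachol 80 mcg/kg sc at 1 h post-dose; killed 15 min after. Beads left in stomach counted. ED50 = dose giving 50% inhibition of emptying vs controls, by least-squares regression; ≥5 rats/group, ≥3 dose groups.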

Rattus norvegicus [6] = test: Anticholinergic activity against carbachol-induced gastric emptying (GE) in rat when administered perorally; settings: Stomach, po
Rattus norvegicus [7] = species: Rattus norvegicus; test: animal or person; settings: Stomach, po

Row | I50 [4] | Compound | Ratio [1] | Relative Potency (Rattus norvegicus [2]) | ED50 (Rattus norvegicus [3]) | ED50 (Rattus norvegicus [5]) | ED50 (Rattus norvegicus [6]) | ED50 (Rattus norvegicus [7])
1 | 3 nM | Cl.N=CN1CCC(C(c2ccccc2)c2ccccc2)CC1 | 2.53 | 81.7 | 0.34 mg/kg | 0.86 mg/kg |  | 
2 | 1300 nM | C#CC/N=C/N1CCC(C(c2ccccc2)c2ccccc2)CC1.Cl | 1.48 | 0.19 | 5.4 mg/kg | 8 mg/kg |  | 
3 | 3800 nM | CCCCCCCCCC/N=C/N1CCC(C(c2ccccc2)c2ccccc2)CC1 | 5.52 | 0.06 | 7.8 mg/kg | 43.1 mg/kg |  | 
4 | 490 nM | C=CC/N=C/N1CCC(C(c2ccccc2)c2ccccc2)CC1 | 1.27 | 0.51 | 10.4 mg/kg | 13.2 mg/kg |  | 
5 | 70 nM | CCC(=N)N1CCC(C(c2ccccc2)c2ccccc2)CC1 | 0.37 | 3.61 | 54.5 mg/kg | 20 mg/kg |  | 
6 | 1600 nM | CC(C)/N=C/N1CCC(C(c2ccccc2)c2ccccc2)CC1.O=C(O)/C=C/C(=O)O | 1.76 | 0.15 | 8.6 mg/kg | 15.1 mg/kg |  | 

Further lines, the molecule ahead of its results:

Row | Compound | I50 [4] | Ratio [1] | Relative Potency (Rattus norvegicus [2]) | ED50 (Rattus norvegicus [3]) | ED50 (Rattus norvegicus [5]) | ED50 (Rattus norvegicus [6]) | ED50 (Rattus norvegicus [7])
7 | CN1[C@@H]2CC[C@H]1C[C@@H](OC(=O)C(CO)c1ccccc1)C2 (stereo partly drawn) [ATROPINE] |  |  |  | 0.64 mg/kg | 0.35 mg/kg |  | 
8 | CCCC/N=C/N1CCC(C(c2ccccc2)c2ccccc2)CC1.O=C(O)/C=C/C(=O)O | 1600 nM | 1.36 | 0.15 | 7.6 mg/kg | 10.3 mg/kg |  | 
9 | CCCCCC/N=C/N1CCC(C(c2ccccc2)c2ccccc2)CC1.O=C(O)/C=C/C(=O)O | 1900 nM | 1.8 | 0.13 | 8.34 mg/kg | 15 mg/kg |  | 
10 | CCCCCCCCC/N=C/N1CCC(C(c2ccccc2)c2ccccc2)CC1.O=C(O)/C=C/C(=O)O | > 10000 nM | 3.74 |  | 10.8 mg/kg | 40.4 mg/kg |  | 
11 | CCCCCCC/N=C/N1CCC(C(c2ccccc2)c2ccccc2)CC1.O=C(O)/C=C/C(=O)O | 3300 nM | 2.9 | 0.08 | 11.5 mg/kg | 33.4 mg/kg |  | 
12 | CCCCCCCC/N=C/N1CCC(C(c2ccccc2)c2ccccc2)CC1.O=C(O)/C=C/C(=O)O | 8600 nM | 16.15 | 0.04 | 10.9 mg/kg | 176 mg/kg |  | 
13 | CN/C(=N\CCSCc1nc[nH]c1C)NC#N [CIMETIDINE] |  |  |  |  |  | 160 mg/kg | 7.6 mg/kg
